Key:
Felis catus [1] = species on record: Felis catus; assay: 66 The maximal difference in Intraocular Pressure (IOP) between treated and control eyes. The effect was tested in cats at a dose of 3.0 (ug/eye); type: functional
Summary of the method: (§1)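 Domestic female cats, 2–3 kg, trained for IOP measurement. One eye received a topical drop (20 µL) of drug in 0.9% NaCl with 0.5% polysorbate 80; the other eye received vehicle. IOP was read by pneumatonometer under oxibuprocain local anaesthesia before dosing and at 1, 3, 6 and 23 h. The maximal treated-minus-control difference was taken. Area between curves is the treated-eye AUC minus control-eye AUC, per animal.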

Felis catus [2] = species on record: Felis catus; assay: The maximal difference in Intraocular Pressure (IOP) between treated and control eyes. The effect was tested in cats at a dose of 1.0 (ug/eye); type: functional; summary of the method: as §1
Felis catus [3] = species on record: Felis catus; assay: The mean ocular irritation in the treated eyes. An arbitrary scale of from 0 to 3 was used, 0 indicates absence of irritation and 3 complete closure of the lids. The effect was tested in cats at a dose of 1.0 (ug/eye); type: functional
Summary of the method: (§2)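 Ocular irritation was scored in the treated eye of trained female cats, 2–3 kg. Drug was given as one topical 20 µL drop in 0.9% NaCl with 0.5% polysorbate 80. The contralateral eye got vehicle only.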

Felis catus [4] = species on record: Felis catus; assay: The mean ocular irritation in the treated eyes. An arbitrary scale of from 0 to 3 was used, 0 indicates absence of irritation and 3 complete closure of the lids. The effect was tested in cats at a dose of 3.0 (ug/eye); type: functional; summary of the method: as §2
Felis catus [5] = species on record: Felis catus; assay: The maximal difference in […] pupil diameter between treated and control eyes. The effect was tested in cats at a dose of 1.0 (ug/eye); type: functional
Summary of the method: (§3)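 Trained female cats, 2–3 kg, were dosed unilaterally with one 20 µL topical drop of drug in 0.9% NaCl/0.5% polysorbate 80, with vehicle in the contralateral eye. Horizontal pupil diameter was measured with a millimetre ruler under constant 10 lux illumination before dosing and at 1, 3, 6 and 23 h. Reported as maximal treated–control difference or as area between curves, per animal.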

Felis catus [6] = species on record: Felis catus; assay: The maximal difference in […] pupil diameter between treated and control eyes. The effect was tested in cats at a dose of 3.0 (ug/eye); type: functional; summary of the method: as §3
Felis catus [7] = species on record: Felis catus; assay: The mean area between curves for Intraocular Pressure (IOP) measured in treated and control eyes. The effect was tested in cats at a dose of 1.0 (ug/eye); type: functional; summary of the method: as §1
Felis catus [8] = species on record: Felis catus; assay: The mean area between curves for Intraocular Pressure (IOP) measured in treated and control eyes. The effect was tested in cats at a dose of 3.0 (ug/eye); type: functional; summary of the method: as §1
Felis catus [9] = species on record: Felis catus; assay: The mean area between curves for pupil diameter between treated and control eyes. The effect was tested in cats at a dose of 1.0 (ug/eye); type: functional; summary of the method: as §3
Felis catus [10] = species on record: Felis catus; assay: The mean area between curves for pupil diameter between treated and control eyes. The effect was tested in cats at a dose of 3.0 (ug/eye); type: functional; summary of the method: as §3
Oryctolagus cuniculus [11] = species on record: Oryctolagus cuniculus; assay: The maximal difference in conjunctival hyperemia between treated and control eyes. The effect was tested in rabbit at a dose of 0.5 (ug/eye)
Oryctolagus cuniculus [12] = species on record: Oryctolagus cuniculus; assay: The mean area between curves for conjunctival hyperemia between treated and control eyes. The effect was tested in rabbit at a dose of 0.5 (ug/eye)
Felis catus [13] = species on record: Felis catus; assay: The maximal difference in Intraocular Pressure (IOP) between treated and control eyes. The effect was tested in cats at a dose of 3.0 (ug/eye); type: functional; summary of the method: as §1
Monkey [14] = assay: The mean area between curves for Intraocular Pressure (IOP) measured in treated and control eyes. The effect was tested in monkey at a dose of 3.0 (ug/eye); type: functional, Cercopithecidae
Summary of the method: (§4)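 Cynomolgus monkeys trained for IOP measurement were sedated with ketamine (2–3 mg/kg) for transport and seated in restraint chairs under oxibuprocain local anaesthesia. One eye received a 10 µL drop of drug in 0.9% NaCl/0.5% polysorbate 80; the fellow eye received vehicle. IOP was read by pneumatonometer calibrated for monkey eyes before dosing and at 1, 2, 4 and 6 h. Matched-pair t test, n = 6.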

Monkey [15] = assay: The maximal difference in Intraocular Pressure (IOP) between treated and control eyes. The effect was tested in monkey at a dose of 3.0 (ug/eye); type: functional, Cercopithecidae; summary of the method: as §4

Row | Compound | Imax (Felis catus [1]) | Imax (Felis catus [2]) | Irritation (Felis catus [3]) | Irritation (Felis catus [4]) | Pmax (Felis catus [5]) | Pmax (Felis catus [6]) | I ABC (Felis catus [7]) | I ABC (Felis catus [8]) | P ABC (Felis catus [9]) | P ABC (Felis catus [10]) | Hmax (Oryctolagus cuniculus [11]) | H ABC (Oryctolagus cuniculus [12]) | Imax (Felis catus [13]) | I ABC (Monkey [14]) | Imax (Monkey [15])
1 | CC(C)OC(=O)CCC/C=C\C[C@@H]1[C@@H](/C=C/[C@@H](O)CCc2ccc(-c3ccsc3)cc2)[C@H](O)C[C@@H]1O | -5 mmHg | <-4 mmHg | 0.2 arbitrary units | 0.6 arbitrary units | -1 mm | < -1.2 mm | -63.2 | <-66 | -3.3 | <-9.2 | 0.3 | <0.8 |  |  | 
2 | CC(C)OC(=O)CCC/C=C\C[C@@H]1[C@@H](/C=C/[C@@H](O)CCc2ccc(-c3ccco3)cc2)[C@H](O)C[C@@H]1O |  |  |  | 0.6 arbitrary units |  | -0.6 mm |  | -76.1 |  | -6 | -0.1 | -0.2 | <-5 mmHg | 0.5 | 0.3 mmHg
